Data set [1] in a line: Scavenging activity against NO generation in NOR1-induced cell culture. It is filed as functional. In outline: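 Cultured-cell screen for scavenging of NO released by the NO donor NOR 1. Activity expressed as inhibitory ratio (IR) against NOR 1 action, with glycyrrhizin and carboxy-PTIO as reference compounds.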
Data set [2] is described as follows: Cytotoxicity against human Raji cells assessed as cell viability at 1000 mol ratio/TPA relative to control. It is filed as cell-based. As to conditions: read-out: Activity. In outline:
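Raji cells stimulated with TPA at 32 pmol (20 ng), taken as 100% positive control. Test compound added at mol ratio to TPA of 1000, 500, 100 or 10 (1000:1 = 32 nmol). EBV-EA induction expressed as % of positive control; Raji cell viability recorded as % at the 1000 ratio. IC50 as mol ratio to TPA inhibiting 50% of control.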

The species named for data set [3] is Mus musculus. The experiment in a line: Inhibition of DMBA-induced carcinogenesis in mouse assessed as reduction in papilloma bearing mouse after 10 weeks. In kind it is functional. More on the design: scale not given: the % may be the effect or the level left. The method in brief:
(§1)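 Mouse skin two-stage model, DMBA initiation and TPA promotion. Promotion with TPA 1.7 nmol; treated groups received 85 nmol test compound with each TPA application. Read-outs were % of mice bearing papillomas and mean papillomas per mouse, scored at 10 and 20 weeks. Papilloma numbers compared by Student's t-test.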

The species named for data set [4] is Mus musculus. As to the kind of experiment: Inhibition of DMBA-induced carcinogenesis in mouse assessed as reduction in papilloma bearing mouse after 20 weeks. It is filed as functional. On the set-up: scale not given: the % may be the effect or the level left. In outline: as §1
Data set [5] is filed under the species Mus musculus. As to the kind of experiment: Inhibition of DMBA-induced carcinogenesis in mouse assessed as number of papillomas per mouse after 10 weeks. It is filed as functional. In outline: as §1
Data set [6] is filed under the species Mus musculus. As to the kind of experiment: Inhibition of DMBA-induced carcinogenesis in mouse assessed as number of papillomas per mouse after 20 weeks. It is filed as functional. In outline: as §1
Data set [7] relates to Raji. As to the kind of experiment: Inhibition of TPA-induced Epstein-Barr virus early antigen in Raji cells at 10 mol ratio/TPA relative to control; values are per cent of control. The conditions noted are these: human gammaherpesvirus 4.
The test system of data set [8] is Raji. As to the kind of experiment: Inhibition of TPA-induced Epstein-Barr virus early antigen in Raji cells at 500 mol ratio/TPA relative to control; values are per cent of control. As to conditions: human gammaherpesvirus 4.
Data set [9] has as its system Raji. As to the kind of experiment: Inhibition of TPA-induced Epstein-Barr virus early antigen in Raji cells at 100 mol ratio/TPA relative to control; values are per cent of control. As to conditions: human gammaherpesvirus 4.
Data set [10] deals with Raji. The experiment in a line: Inhibition of TPA-induced Epstein-Barr virus early antigen in Raji cells at 1000 mol ratio/TPA relative to control; values are per cent of control. As to conditions: human gammaherpesvirus 4.
Data set [11] has as its system Mus musculus. The experiment in a line: Inhibition of peroxynitrite-induced carcinogenesis in po dosed mouse skin assessed as incidence of papilloma bearing mouse after 20 weeks. On the set-up: scale not given: the % may be the effect or the level left. In kind it is functional. In outline:
(§2)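 Mouse back shaved and initiated topically with peroxynitrite (PN) 390 nmol in 1 mM NaOH (0.1 mL). Test compound given orally at 0.0025% in drinking water from 1 week before to 1 week after initiation. From 1 week after initiation, TPA (1 μg, 1.7 nmol) in acetone applied twice weekly. 15 mice per group. Papilloma incidence and papillomas per mouse recorded weekly for 20 weeks; papillomas counted once about 1 mm × 1 mm. Student's t-test used.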

Data set [12] relates to Mus musculus. As to the kind of experiment: Inhibition of peroxynitrite-induced carcinogenesis in po dosed mouse skin assessed as reduction in papilloma bearing animals after 20 weeks. In kind it is functional. In outline:
as §2

As to `C=C(C)/C=C/C[C@@H](C)[C@H]1CC[C@@]2(C)[C@@H]3C=C[C@@]45O[C@@H](OC)[C@]3(CC[C@]12C)[C@@H]4CC[C@H](O)C5(C)C`, the inhibitory ratio (IR) against NOR 1 action in data set [1] is 2. Besides, the viability at 1000 mol ratio/TPA in data set [2] amounted to 70%. Moreover, the Activity in the data set listed under Mus musculus [3] came to 33%; in the data set filed under Mus musculus [4], 80%; in the data set filed under Mus musculus [5] it was 1.7; in the data set filed under Mus musculus [6] it was 4. The level, % of control came out at 82.7% with Raji [7], 18.5% in the data set with Raji [8], 60.2% with Raji [9] and 0% with Raji [10].

Consider `CO[C@@H]1O[C@]23C=C[C@@H]4[C@@]1(CC[C@]1(C)[C@@H]([C@H](C)C/C=C/C(C)(C)OC)CC[C@@]41C)[C@@H]2CC[C@H](O)C3(C)C`, for which, in [1], the inhibitory ratio (IR) against NOR 1 action worked out at 1.9. The viability at 1000 mol ratio/TPA in data set [2] turned out to be 70%. In addition, the Activity in the data set listed under Mus musculus [3] was determined as 33%; in the data set filed under Mus musculus [4] it was 80%; in the data set listed under Mus musculus [5] it was 2.1; in the data set listed under Mus musculus [6], 3.9; in the data set with Mus musculus [11], 80%; with Mus musculus [12], 4.5. The level, % of control in the data set on Raji [7] came to 83.9%; in the data set on Raji [8], 19%; in the data set on Raji [9], 42.4%; in the data set with Raji [10] it was 0%.

Values taken from ChEMBL document CHEMBL1141264, “Cucurbitane-type triterpenoids from the fruits of Momordica charantia and their cancer chemopreventive effects” (J Nat Prod, 2007).
